The species entered for data set [1] is Gallus gallus. The experiment in a line: Number of chicks cleared of eimeria tenella lesions out of a group of 5 when given in the diet at 25 p.p.m. Type of data set: functional. Put shortly:
(§1)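 One-week-old chicks were given a simultaneous infection of E. tenella (Weybridge strain) and E. acervulina (Ongar strain). Infection took place 1 day after medication began. Compound was mixed into the diet and fed ad libitum until the end of the test.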

The species entered for data set [2] is Gallus gallus. The experiment in a line: Number of chicks cleared of eimeria tenella lesions out of a group of 5 when given in the diet at 200 ppm. The format is functional. An outline of the steps:
(§2)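 One-week-old chicks infected with E. tenella (Weybridge strain) together with E. acervulina (Ongar strain) one day after medication began. Compound mixed into the diet and fed ad libitum until the end of the test.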

Data set [3] is filed under the species Gallus gallus. The experiment in a line: Number of chicks cleared of eimeria tenella lesions out of a group of 5 when given in the diet at 100 ppm. Type of data set: functional. Put shortly: as §1
In a further data set the test system is Eimeria tenella. The experiment in a line: Inhibition Eimeria tenella growth. Particulars: read-out: MEC. Type of data set: functional. An outline of the steps: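 E. tenella (Weybridge strain) grown in vitro in embryonic chick liver cells. Toxicity to the host liver cells was scored in the same culture system.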
The species named for data set [4] is Gallus gallus. The experiment in a line: Number of chicks cleared of eimeria tenella lesions out of a group of 5 when given in the diet at 50 p.p.m. The format is functional. An outline of the steps: as §1
The species entered for data set [5] is Gallus gallus. The experiment in a line: Number of chicks cleared of Eimeria tenella lesions out of a group of 5 when given in a diet of 400 ppm. The format is functional. Put shortly:
as §1

The species entered for data set [6] is Gallus gallus. The data set is described as follows: Number of chicks cleared of eimeria tenella lesions out of a group of 5 when given in the diet at 100 p.p.m. The format is functional. Put shortly:
as §1

The species named for data set [7] is Gallus gallus. The data set is described as follows: Number of chicks cleared of eimeria tenella lesions out of a group of 5 when given in the diet at 200 p.p.m. The format is functional. Put shortly: as §1
Data set [8] is filed under the species Gallus gallus. The experiment in a line: Number of chicks out of a group of five that died due to toxicity when given in the diet at 400 ppm. Type of data set: organism-based. The following applies: chicken, in vivo, po. An outline of the steps:
as §2

Data set [9] is filed under the species Gallus gallus. The data set is described as follows: Number of chicks out of a group of five that died due to toxicity when given in the diet at 100 ppm. Type of data set: organism-based. Particulars: chicken, in vivo, po. Put shortly:
as §2

Data set [10] is filed under the species Gallus gallus. The data set is described as follows: Number of chicks out of a group of five that died due to toxicity when given in the diet at 200 ppm. The format is organism-based. The following applies: chicken, in vivo, po. Put shortly:
as §2

The species entered for data set [11] is Gallus gallus. The experiment in a line: Number of chicks cleared of eimeria tenella lesions out of a group of 5 when given in the diet at 400 p.p.m. Type of data set: functional. An outline of the steps:
as §1

The species entered for data set [12] is Gallus gallus. The data set is described as follows: Number of chicks cleared of eimeria tenella lesions out of a group of 5 when given in the diet at 400 ppm. The format is functional. An outline of the steps: as §1

Consider 36 molecules from ChEMBL document CHEMBL1121928, “Pyrazolo[3,4-d]pyrimidine ribonucleosides as anticoccidials. 1. Synthesis and activity of some nucleosides of purines and 4-(alkylthio)pyrazolo[3,4-d]pyrimidines” (J Med Chem, 1982).

Each structure is given as a SMILES string.

Turning to `C/C=C/CSc1ncnc2c1cnn2C1O[C@H](CO)[C@@H](O)[C@H]1O` (stereo partly specified), the No. of chicks in the data set listed under Gallus gallus [1] is given as 0; in the data set filed under Gallus gallus [2], 5; in the data set filed under Gallus gallus [3], 4; in the data set filed under Gallus gallus [4], 0. In addition, the minimal effective concentration in the data set on Eimeria tenella is 0.019 µg/mL.
On to `CSc1[nH]cnc2nncc1-2`, for which the minimal effective concentration in the data set on Eimeria tenella came out at 20 µg/mL.
Molecule `CCSc1[nH]cnc2nncc1-2` returned a No. of chicks in the data set filed under Gallus gallus [5] of 0.
Take `CSc1ncnc2[nH]cnc12`: in the data set with Eimeria tenella, the minimal effective concentration is more than 20 µg/mL.
With `CCSc1ncnc2c1cnn2C1O[C@H](CO)[C@@H](O)[C@H]1O` (stereo partly specified), the No. of chicks in the data set filed under Gallus gallus [1] was 2; in the data set listed under Gallus gallus [6] it was 5; in the data set filed under Gallus gallus [7] it was 5; in the data set listed under Gallus gallus [4], 5. In addition, in the data set with Eimeria tenella, the minimal effective concentration came to 0.31 µg/mL.
With `CSc1ncnc2c1nnn2[C@@H]1O[C@H](CO)[C@@H](O)[C@H]1O`, in the data set with Eimeria tenella, the minimal effective concentration is 1.25 µg/mL.
Regarding `CC(=O)CSc1ncnc2c1cnn2C1O[C@H](CO)[C@@H](O)[C@H]1O` (stereo partly specified), in the data set listed under Gallus gallus [2], the No. of chicks turned out to be 0. In addition, the minimal effective concentration in the data set on Eimeria tenella is more than 20 µg/mL.
With `Sc1ncnc2nc[nH]c12` [MERCAPTOPURINE ANHYDROUS], the minimal effective concentration in the data set on Eimeria tenella was more than 20 µg/mL.
For the molecule `Nc1nc(=S)c2ncn([C@@H]3O[C@H](CO)[C@@H](O)[C@H]3O)c2[nH]1` [THIOGUANOSINE], the minimal effective concentration in the data set with Eimeria tenella was more than 50 µg/mL.
Consider `CSc1ncnc2c1ncn2[C@H]1C[C@H](O)[C@@H](CO)O1`, for which the minimal effective concentration in the data set on Eimeria tenella was found to be 50 µg/mL.
Consider `CCCCCSc1ncnc2c1cnn2C1O[C@H](CO)[C@@H](O)[C@H]1O` (stereo partly specified), for which the No. of chicks in the data set listed under Gallus gallus [1] worked out at 0; in the data set filed under Gallus gallus [2] it was 5; in the data set filed under Gallus gallus [3], 3; in the data set filed under Gallus gallus [4], 0. The minimal effective concentration with Eimeria tenella is 0.31 µg/mL.
Regarding `CSc1ncnc2c1cnn2C1O[C@H](CO)[C@@H](O)[C@H]1O` (stereo partly specified), the No. of chicks in the data set listed under Gallus gallus [1] was found to be 0; in the data set listed under Gallus gallus [8], 4; in the data set listed under Gallus gallus [9], 1; in the data set listed under Gallus gallus [6] it was 2; in the data set listed under Gallus gallus [10] it was 2; in the data set listed under Gallus gallus [11] it was 1. Further, the No. of chicks in the data set listed under Gallus gallus [7] was 3; in the data set filed under Gallus gallus [4], 2. Moreover, the minimal effective concentration in the data set on Eimeria tenella came to 0.03 µg/mL.
Regarding `OC[C@H]1OC(n2ncc3c(S)ncnc32)[C@H](O)[C@@H]1O` (stereo partly specified), the minimal effective concentration in the data set with Eimeria tenella stood at 0.31 µg/mL. In addition, the No. of chicks in the data set filed under Gallus gallus [7] was determined as 2.
Take `CCSc1ncnc2c1ncn2[C@@H]1O[C@H](CO)[C@@H](O)[C@H]1O`: the minimal effective concentration in the data set with Eimeria tenella turned out to be 1.25 µg/mL.
Turning to `CSc1nc(C)nc2c1ncn2C1O[C@H](CO)[C@@H](O)[C@H]1O` (stereo partly specified), the minimal effective concentration in the data set on Eimeria tenella was more than 25 µg/mL.
Regarding `CCCCSc1ncnc2c1cnn2C1O[C@H](CO)[C@@H](O)[C@H]1O` (stereo partly specified), the No. of chicks was determined as 0 in the data set filed under Gallus gallus [1], 5 in the data set listed under Gallus gallus [2], 1 in the data set filed under Gallus gallus [3] and 0 in the data set listed under Gallus gallus [4]. For the same molecule, the minimal effective concentration in the data set on Eimeria tenella is 0.019 µg/mL.
Turning to `OC[C@H]1OC(n2ncc3c(SC4CCCC4)ncnc32)[C@H](O)[C@@H]1O` (stereo partly specified), the No. of chicks in the data set filed under Gallus gallus [2] is 1. The minimal effective concentration with Eimeria tenella came out at 5 µg/mL.
As for `OC[C@H]1OC(n2ncc3cncnc32)[C@H](O)[C@@H]1O` (stereo partly specified), the minimal effective concentration in the data set with Eimeria tenella is 1.3 µg/mL. Further, the No. of chicks in the data set filed under Gallus gallus [7] is reported as 1.
For the molecule `CSc1ncnc2c1ncn2[C@@H]1O[C@H](CO)[C@@H](O)[C@H]1O`, the minimal effective concentration with Eimeria tenella is 0.31 µg/mL.
For `C=CCSc1ncnc2c1cnn2C1O[C@H](CO)[C@@H](O)[C@H]1O` (stereo partly specified), the No. of chicks in the data set listed under Gallus gallus [1] turned out to be 1; in the data set filed under Gallus gallus [2], 5; in the data set filed under Gallus gallus [3], 5; in the data set filed under Gallus gallus [4] it was 2. Besides, in the data set on Eimeria tenella, the minimal effective concentration turned out to be 0.019 µg/mL.
In the case of `OC[C@H]1O[C@@H](n2cnc3c(S)ncnc32)[C@H](O)[C@@H]1O` [THIOINOSINE], the minimal effective concentration in the data set on Eimeria tenella is more than 20 µg/mL.
`CSc1nccc2c1ncn2C1O[C@H](CO)[C@@H](O)[C@H]1O` (stereo partly specified): the minimal effective concentration in the data set on Eimeria tenella was more than 20 µg/mL.
In the case of `CCCCCCCSc1ncnc2c1cnn2C1O[C@H](CO)[C@@H](O)[C@H]1O` (stereo partly specified), in the data set on Eimeria tenella, the minimal effective concentration amounted to 0.31 µg/mL. Also, in the data set listed under Gallus gallus [7], the No. of chicks was found to be 1.
As to `CCCCCSc1[nH]cnc2nncc1-2`, the minimal effective concentration in the data set with Eimeria tenella turned out to be 5 µg/mL.
For `COC(=O)CSc1ncnc2c1cnn2C1O[C@H](CO)[C@@H](O)[C@H]1O` (stereo partly specified), the No. of chicks in the data set filed under Gallus gallus [2] amounted to 0. Also, in the data set on Eimeria tenella, the minimal effective concentration was 20 µg/mL.
In the data set filed under Gallus gallus [12], `Sc1ncnc2[nH]ncc12` [TISOPURINE] yielded a No. of chicks of 0. Further, in the data set with Eimeria tenella, the minimal effective concentration is more than 20 µg/mL.
With `CCOP(=O)(CCSc1ncnc2c1cnn2C1O[C@H](CO)[C@@H](O)[C@H]1O)OCC` (stereo partly specified), the No. of chicks in the data set filed under Gallus gallus [2] is listed as 1. In the data set on Eimeria tenella, the minimal effective concentration is 5 µg/mL.
For the molecule `CSc1ncnc2c1ncn2[C@@H]1O[C@H](CO)[C@@H](O)[C@@H]1O`, the minimal effective concentration with Eimeria tenella is more than 20 µg/mL.
On the same count and under the same terms, the same measure for `CCCCCSc1ncnc2c1ncn2C1O[C@H](CO)[C@@H](O)[C@H]1O` (stereo partly specified): more than 50 µg/mL.
Regarding `CC(C)Sc1ncnc2c1cnn2C1O[C@H](CO)[C@@H](O)[C@H]1O` (stereo partly specified), the minimal effective concentration in the data set on Eimeria tenella stood at 0.019 µg/mL. The same molecule had a No. of chicks in the data set listed under Gallus gallus [11] of 0.
Regarding `CCCCCCSc1ncnc2c1cnn2C1O[C@H](CO)[C@@H](O)[C@H]1O` (stereo partly specified), the No. of chicks was 0 in the data set listed under Gallus gallus [1], 5 in the data set filed under Gallus gallus [2], 2 in the data set listed under Gallus gallus [3] and 0 in the data set listed under Gallus gallus [4]. Further, the minimal effective concentration in the data set with Eimeria tenella was 0.019 µg/mL.
Turning to `CSc1nc(N)nc2c1ncn2[C@@H]1O[C@H](CO)[C@@H](O)[C@H]1O`, in the data set with Eimeria tenella, the minimal effective concentration was 50 µg/mL.
Same read-out and setting: the result for `CCCCCSc1ncnc2[nH]cnc12` reads 20 µg/mL; that for `CSc1nc(SC)c2ncn(C3O[C@H](CO)[C@@H](O)[C@H]3O)c2n1` (stereo partly specified), more than 50 µg/mL; that for `CCSc1[nH]cnc2ncnc1-2`, more than 20 µg/mL.
Take `CCCSc1ncnc2c1cnn2C1O[C@H](CO)[C@@H](O)[C@H]1O` (stereo partly specified): the No. of chicks in the data set listed under Gallus gallus [1] was 0; in the data set filed under Gallus gallus [6], 1; in the data set listed under Gallus gallus [7], 4; in the data set filed under Gallus gallus [4], 0. In addition, in the data set with Eimeria tenella, the minimal effective concentration was 0.019 µg/mL.
